Values after ≈ are worked out from the molar mass of the structure shown.

Holding throughout (type): functional
In experiment [1] the test system is Prevotella melaninogenica. Briefly: In vitro antibacterial activity against the anaerobic Bacteroides melaninogenicus (Strain UC no.6326). A digest of the protocol: (§1)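 Agar dilution with serial twofold drug dilutions in Schaedler broth mixed into molten Wilkens-Chalgren agar. Strains grown 48 h on Schaedler agar, suspended to 0.5 McFarland, and 0.001 mL spotted by replicator. All steps done anaerobically. Incubation 48 h at 37 °C. MIC is the least drug inhibiting growth; a faint film or fewer than three colonies scored negative.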

The subject of experiment [2] is Clostridioides difficile. In words: In vitro antibacterial activity against the anaerobic Clostridium difficile (Strain UC no.6834). The method, boiled down: as §1
In experiment [3] the test system is Clostridioides difficile. Briefly: In vitro antibacterial activity against the anaerobic Clostridium difficile (Strain UC no.6858). The method, boiled down: as §1
The test system of experiment [4] is Clostridium perfringens. In words: In vitro antibacterial activity against the anaerobic Clostridium perfringens (Strain UC no.6509).
Experiment [5] concerns Clostridium botulinum. In words: In vitro antibacterial activity against the anaerobic Clostridium botulinum A(Strain UC no.6506).
Experiment [6] deals with Paeniclostridium sordellii. Briefly: In vitro antibacterial activity against the anaerobic Clostridium sordellii (Strain UC no.6505). To be noted: Paraclostridium sordellii. The method, boiled down: as §1
For experiment [7], the system named is Escherichia coli. Briefly: In vivo antibacterial activity against Escherichia coli(UC no 311) infected mice after sc administration. A digest of the protocol: (§2)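 Fresh drug solutions were given subcutaneously (0.2 mL) or by oral intubation (0.5 mL), per line. Dosing was immediately after infection, then daily for 4 consecutive days, with 3 further days of observation. CD50 was calculated by Spearman-Karber.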

Experiment [8] concerns Eggerthella lenta. Briefly: In vitro antibacterial activity against the anaerobic Eubacterium lentum(Strain UC no.6522). A digest of the protocol:
as §1

Experiment [9] deals with Fusobacterium varium. Briefly: In vitro antibacterial activity against the anaerobic Fusobacterium varium(Strain UC no.6052). A digest of the protocol:
as §1

The test system of experiment [10] is Pasteurella multocida. In words: (§3) In vivo antibacterial activity against Pasteurella multocida(UC 264) infected mice after oral administration. The method, boiled down: as §2
Experiment [11] has as its system Staphylococcus aureus. Briefly: In vivo antibacterial activity against Staphylococcus aureus(UC 76) infected mice after oral administration (value in parenthesis is 95% confidence interval). A digest of the protocol:
as §2

For experiment [12], the system named is Streptococcus pneumoniae. In words: In vivo antibacterial activity against Streptococcus pneumoniae III(UC 3213) infected mice after oral administration (value in parenthesis is 95% confidence interval). The method, boiled down:
as §2

Experiment [13] concerns Streptococcus pyogenes. In words: In vivo antibacterial activity against Streptococcus pyogenes (UC no 152) infected mice after sc administration (value in parenthesis is 95% confidence interval). A digest of the protocol:
as §2

The test system of experiment [14] is Staphylococcus epidermidis. Briefly: In vitro antibacterial activity against the aerobic Staphylococcus epidermidis (Strain UC no.719). The method, boiled down:
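Broth microdilution in brain/heart infusion broth with twofold drug dilutions. Inoculum was a standardized suspension giving 10⁵ viable cells/mL final. Plates were incubated 20 h at 37 °C. MIC (mcg/mL) = lowest concentration with no visible growth.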

Experiment [15] concerns Mus musculus. Briefly: In vivo antibacterial activity against Bacteroides fragilis (UC no 6428) infected mice after sc administration.
Experiment [16] concerns Mus musculus. In words: In vivo antibacterial activity against Escherichia coli (UC no 311) infected mice after sc administration. The method, boiled down:
as §2

Experiment [17] has as its system Mus musculus. In words: In vivo antibacterial activity against Plasmodium berghei infected mice (Mus musculus) after subcutaneous administration.
For experiment [18], the system named is Mus musculus. Briefly: In vivo antibacterial activity against Staphylococcus aureus (UC no 76) infected mice after sc administration. The method, boiled down:
as §2

For experiment [19], the system named is Mus musculus. Briefly: In vivo antibacterial activity against Staphylococcus aureus(UC 76) infected mice after oral administration. A digest of the protocol: as §2
The test system of experiment [20] is Mus musculus. In words: In vivo antibacterial activity against Streptococcus pneumoniae […](UC 3213) infected mice after sc administration. A digest of the protocol: as §2
Experiment [21] deals with Mus musculus. In words: In vivo antibacterial activity against Streptococcus pyogenes(UC 152) infected mice after sc administration. The method, boiled down: as §2
In experiment [22] the test system is Mus musculus. The description is as §3. A digest of the protocol:
as §2

In the case of `CC[C@@H]1CCN[C@H](C(=O)N[C@@H]([C@H]2O[C@H](SC)[C@H](O)[C@@H](O)[C@H]2O)[C@H](C)Cl)C1` [PIRLIMYCIN], the MIC in experiment [1] was 0.06 µg/mL (≈ 0.146 µM); in experiment [2], 3.9 µg/mL (≈ 9.49 µM); in [3] it was 3.9 µg/mL (≈ 9.49 µM); in [4], 0.12 µg/mL (≈ 0.292 µM); in [5], < 0.03 µg/mL; in experiment [6], 0.5 µg/mL (≈ 1.22 µM). The MIC in experiment [8] was found to be 1 µg/mL (≈ 2.43 µM); in experiment [9] it was 3.9 µg/mL (≈ 9.49 µM); in experiment [14], 0.2 µg/mL (≈ 0.487 µM). The CD50 in experiment [7] was >160 mg/kg; in experiment [10] it was 400 mg/kg; in experiment [11], 2.9 mg/kg; in [12], 17.7 mg/kg; in experiment [13], 0.25 mg/kg.

As to `CCC[C@@H]1C[C@@H](C(=O)N[C@@H]([C@H]2O[C@H](SC)[C@H](O)[C@@H](O)[C@H]2O)[C@H](C)Cl)N(C)C1` [CLINDAMYCIN], the CD50 in [15] was 14.4 mg/kg; in experiment [16], >160 mg/kg; in experiment [17] it was 53 mg/kg; in experiment [18], 5.7 mg/kg; in experiment [19] it was 12.3 mg/kg; in experiment [20], 20 mg/kg. Moreover, the CD50 was 2.3 mg/kg in [21] and >400 mg/kg in experiment [22].

The values are drawn from ChEMBL document CHEMBL1122773 (1984).
